Source: PubChem BioAssay
An excerpt weighted towards active compounds, which were near 0.58% of everything screened.
Rad51 HR inh – blocks human Rad51 in homologous recombination | Q06609 | hRad51 DNA strand exchange, fluorescence dequenching | inhibition, % at 10 µM | 200,000 compounds, 0.085% hits | AID 1385;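 active means inhibition above 40% at the single screening dose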;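 further: 0% = DMSO control wells and 100% = blanks with heterologous ssDNA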
Target sequence (Q06609 whole entry, looked up): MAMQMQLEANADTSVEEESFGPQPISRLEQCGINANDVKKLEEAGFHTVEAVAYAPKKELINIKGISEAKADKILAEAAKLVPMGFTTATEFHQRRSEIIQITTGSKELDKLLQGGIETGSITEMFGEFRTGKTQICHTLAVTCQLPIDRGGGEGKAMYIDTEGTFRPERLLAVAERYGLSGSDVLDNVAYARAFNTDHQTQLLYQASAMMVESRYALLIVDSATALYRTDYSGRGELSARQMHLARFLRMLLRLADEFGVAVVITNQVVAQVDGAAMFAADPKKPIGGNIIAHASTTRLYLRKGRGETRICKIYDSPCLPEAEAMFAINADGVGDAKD
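System: human Rad51 nucleoprotein filaments preassembled on unlabelled ssDNA. Reagent: labelled 47-mer dsDNA for strand exchange. Schedule: 30-min compound preincubation and 15-min exchange, both room temperature. Measured by: FRET fluorescence dequenching, excitation 485 nm, emission 520 nm. Read-out: Fluorescence-based percent inhibition, control- and blank-normalised. Benchmarks: plate controls and plate blanks.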
L929 necroptosis – L929 zVAD cell death inhibition | L929 zVAD necroptosis rescue, ATP luminescence, 24 h; with zVAD 60 µM | viability rescue, % at 10 µM | 220,000 compounds, 0.38% hits | AID 1377;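 active means activation, scaled between plate controls, above about 75%, limit read from the data; inactive means activation under that limit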;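 further: 0% = zVAD with DMSO and 100% = DMSO alone without zVAD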
TNF death inh – inhibitors of TNF-alpha induced necroptosis in Jurkat FADD-/- cells. Jurkat FADD-/- TNF necroptosis rescue, ATP luminescence, 24 h; 0 = TNF only, 100 = no-TNF cells. AID 463075. 220,000 compounds, 0.068% hits. activation (protection from cell death), % at 10 µM;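 active means activation, meaning protection from cell death, of at least 50% relative to plate controls; inactive means activation below 50%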;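 further: necroptosis triggered by 40 ng/mL TNF-alpha added together with compound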
MDM2 E3 inh – inhibitors of human Mdm2 E3 ubiquitin ligase; Q00987; cell-based MDM2 ubiquitination luciferase reporter, 2 h; 0 = plate control, 100 = twice control, blank-subtracted; 210,000 compounds, 0.11% hits; signal enhancement, % at 5 µM;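 active means signal enhancement of 30% or more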;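 further: luminescence tracks abundance of the self-degrading MDM2-luciferase fusion protein; higher signal means inhibition of MDM2 E3 ligase activity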
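Assay system: stable mammalian line carrying autodegrading MDM2–luciferase fusion reporter; Input: 2000 cells in each well; Compound dosing: single-point 5 µM; Schedule: 2 h compound exposure at 37 °C; Signal: SteadyLite luciferase luminescence after 15 min room-temperature reagent incubation; Evaluation: % luminescence enhancement versus blank-corrected plate control mean; Benchmarks: plate controls and plate blanks.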
Pf gamet viab – inhibitors of late stage P. falciparum gametocyte viability; P. falciparum stage V gametocytes, ATP luminescence, 24 h; inhibition, % at 10.9 µM; 150,000 compounds, 0.065% hits;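 active means inhibition above the mean plus 3 SD of compounds within the control limits, set per campaign, cut at about 38% in these data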;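 further: 0% = DMSO wells and 100% = medium only without gametocytes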
zVAD necrop conf – confirmed blocker of zVAD induced death in L929 cells; shares compounds with L929 necroptosis; L929 zVAD-induced necroptosis rescue, ATP luminescence, 24 h; activation (protection from necroptosis), % at 10 µM; 760 compounds, 16% hits; AID 463117;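 active means mean protection from necroptosis of at least 50% over duplicate tests; inactive means mean protection below 50%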;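 further: 0% = cells with zVAD alone and 100% = vehicle cells without zVAD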
An asterisk follows results filed as active; . = not tested or not shown.

SMILES | Rad51 HR inh | L929 necroptosis | TNF death inh | MDM2 E3 inh | Pf gamet viab | zVAD necrop conf
CC(=O)N(C)c1ccc(NC(=O)Nc2ccc(C)cc2)cc1 | 1 | 77* | -1 | -16 | -10 | 37
CCC1(c2ccccc2)C(=O)NCNC1=O | 1 | 75* | 1 | . | . | 4
CCOc1ccc(NC(=O)Nc2ccc(Br)cn2)cc1 | . | 75* | 4 | -22 | -8 | 2
Cc1onc(-c2ccc(Cl)cc2)c1-c1ccnc(SCC(=O)Nc2cc(Cl)cc(Cl)c2)n1 | -3 | 0 | 3 | -12 | 14 | .
COCCNC(=O)c1cc(Sc2nnc(C)s2)nc2ccccc12 | 0 | 75* | 4 | -3 | . | 8
CCCNC(=O)c1ccc2c(c1)ncn2-c1cc(C)cc(C)c1 | -39 | 76* | 5 | -8 | -3 | 2
O=C(Oc1ccc(-c2cnc3ccccc3n2)cc1)c1ccc(Br)o1 | 4 | 85* | 0 | -32 | -3 | 6
CC(C)n1nnc(-c2ccc(OCc3ccccc3F)cc2)n1 | . | . | . | . | 18 | .
CCOC(=O)NC(=O)c1cn(CCNCCO)c(=O)[nH]c1=O | 4 | 2 | 1 | -2 | 21 | .
CC(=O)c1c(C)[nH]c(C(=O)OCC(=O)NCCc2ccc(F)cc2)c1C | 0 | 1 | -3 | -3 | . | .
CCOc1ccc(N(C(=O)CNC(=O)c2cccs2)C(C(=O)NCC2CCCO2)c2ccc(OC)c(OC)c2)cc1 (stereo not given) | 12 | -1 | 1 | -6 | 0 | .
Cc1ccc(NC(=O)C(OC(=O)c2ccc(NC(N)=O)cc2)c2ccccc2)cc1Cl (stereo not given) | -3 | 85* | 8 | -10 | 19 | 70*
Oc1ccc(/C=N/Nc2ccc(C(F)(F)F)cn2)cc1 | 5 | 83* | 38 | 5 | . | 63*
COc1ccc(N2CCN(C(=O)Nc3cccc(C(F)(F)F)c3)CC2)cc1 | 4 | 0 | 2 | -10 | . | .
COc1ccc(S(=O)(=O)NCCC(=O)NC2CCCCCCC2)cc1 | -1 | 81* | 0 | -8 | -6 | 21
COC(=O)C1C(=O)C(C(=O)/C=C/c2ccccc2)C(=O)CC1(C)C (stereo not given) | 5 | 81* | 4 | -5 | -6 | 1
CCOc1ccc(-c2nc(C)c(C(C)=O)n2O)cc1 | 1 | 0 | -2 | -16 | 8 | .
Cc1ccc(C(=O)CCC(=O)N2CCN(C(=O)c3ccco3)CC2)cc1 | 2 | 76* | -1 | -8 | -1 | 8
CC(CS(=O)(=O)c1ccc2ccccc2c1)N1CCN(C2CCCCC2)CC1 (stereo not given) | . | 0 | 0 | . | . | .
Cc1[nH]n(C)c(=O)c1C(=O)c1c(-c2ccccc2Cl)noc1C | 2 | 0 | -14 | -10 | 12 | .
O=C(Cn1nnc(-c2ccc(Cl)cc2)n1)NC1CC2CCC1C2 (stereo not given) | 0 | 83* | 1 | -10 | . | 10
O=C(Nc1ccc(-n2cnnn2)cc1)C1CCC1 | 0 | 0 | 0 | -15 | 15 | .
NC(=O)NOCc1ccc(Cl)cc1Cl | 7 | 84* | 2 | -2 | -5 | 26
CCOc1ccc(-c2[nH]ncc2-c2csc(C)n2)c(O)c1 | 4 | 0 | -1 | -11 | -6 | .
Cc1ccc(N2CCN(C(=O)c3ccccc3)CC2)c(C)c1 | 4 | 0 | -4 | -15 | -8 | .
SMILES | Rad51 HR inh | L929 necroptosis | TNF death inh | MDM2 E3 inh | Pf gamet viab | zVAD necrop conf
CCOc1ccc(NC(=O)Nc2ccc3nccnc3c2)cc1 | 8 | 92* | -4 | -24 | -35 | 1
COC(=O)c1scc(C)c1NS(=O)(=O)c1ccc(NC(C)=O)cc1 | 6 | 0 | 1 | -9 | -9 | .
CN(C)/C=N/C1=C(C#N)C(c2cccs2)c2ccc3ccccc3c2O1 (stereo not given) | . | 0 | -7 | -6 | . | .
CC(=O)c1c(C)[nH]c(C(=O)OCc2cccc(Cl)c2)c1C | 15 | 79* | -1 | -16 | -2 | 8
CCN1CCN(Cc2ccc(NC(=O)c3cc(NC(=O)N4CCNC4=O)cc(OC)c3)cc2C(F)(F)F)CC1 | -7 | 78* | -8 | 13 | -1 | 64*
O=C(Nc1ccc(N2CCOCC2)cc1)c1cc2c(s1)CCCCC2 | 2 | 75* | 3 | -4 | . | 5
O=C(Cn1nnc(-c2ccc(Cl)cc2)n1)NCCC1=CCCCC1 | -2 | 1 | -2 | -7 | 17 | .
S=c1[nH]ncn1NCc1ccc(Cl)cc1Cl | . | 87* | 1 | -21 | -29 | 33
O=C(CN1CCN(Cc2ccccc2Cl)CC1)N/N=C/c1ccccn1 | 5 | -1 | -1 | -8 | 0 | .
